Reference: paper PMC2119646 (The Journal of Cell Biology, 1993)

Columns and labels:
[1] = system: angiogenesis in vivo; conditions: Table VII; source Fibronectin, others; ref Eijan et al., 1991; cited from earlier work
[2] = system: Bovine adrenal capillary endothelial cells; assay: endothelial cell migration in an inverted modified Boyden chamber; format: cell-based
Procedure, shortened: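 Bovine capillary endothelial cells at passages 10-15 were starved 24 h in DME/0.1% BSA and adhered 1-2 h at 37°C to a gelatinized filter. The chamber was reinverted, with test material in the top well, and incubated 3-4 h at 37°C. Migrated cells were counted in 10 high-power fields, in quadruplicate, with experiments repeated at least twice. Results were expressed as % of positive-control migration after background subtraction and corrected for >10% detachment.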

[3] = system: neovascularization in the rat cornea; assay: rat cornea neovascularization assay; format: in vivo; conditions: Table I, Hydron pellets with TSP1 protein or fragments at 25-30 nM, without bFGF, vigorous vessel ingrowth from the limbus at 7 d = positive

G R G D
Small Peptides Able to Inhibit Angiogenesis In Vivo [1]: Able to Inhibit Angiogenesis In Vivo

SPWD I C*SVTC*GGGVQKRSK [Mal III]
ED50 for inhibition of migration with pure recombinant bFGF as inducer ([2]; retest of peptide with recombinant bFGF instead of conditioned media): 7 µM

TGF beta 1: Recombinant TGFβ1 purchased from R & D Sys. [reference compound]
concentrations that stimulated endothelial cell migration ([2]; TGFβ dose response, Fig. 8): 0.04 to 0.4 pM

TSP: Human thrombospondin-1 purified from platelet releasate, 450-kD trimer
Positive corneas/number implanted, Alone [3]: 0/5 | Migration of endothelial cells to upper chamber (%), Control, with bFGF ([2]; Table VI, bFGF 10 ng/ml plus TGFβ 0.2 ng/ml or TSP 2.5 µg/ml, no antiserum): < 1% | ability to block endothelial cell migration stimulated by bFGF ([2]; bFGF 10 ng/ml, Fig. 4 b): complete inhibition

bFGF: Recombinant bFGF, inducer and positive control [reference compound]
Migration of endothelial cells to upper chamber (%), Control ([2]; Table VI, addition alone: TGFβ 1 pg/ml or bFGF 10 ng/ml, no antiserum): 100%
